APJ antagonist – blocks the human apelin receptor APJ; AID 2521; CHO-K1 APJ beta-arrestin complementation, luminescence; inhibition, % at 20 µM; hit rate 0.32% among 330,000; P35414;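 active = inhibition above about 40% at 20 µM, limit read from the data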;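 also: cells challenged with 10 nM apelin-13 agonist together with compound; plate controls were apelin-13 plus DMSO wells for no effect and DMSO wells lacking apelin-13 for full effect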
CCR6 antag – CCR6 (human) receptor antagonism. CHO-K1 CCR6 PathHunter beta-arrestin, luminescence, CCL20-stimulated. inhibition, % at 20 µM. hit rate 0.49% among 340,000;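 active = compounds whose inhibition of the agonist-driven luminescence signal at 20 µM reaches about 50%, limit read from the data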;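 also: cells stimulated with CCL20 at 14 nM final; plate controls were DMSO with CCL20 for no effect and DMSO without agonist for full effect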
CXCR6 block – blocks human CXCR6 beta-arrestin recruitment | CHO-K1 PathHunter CXCR6 beta-arrestin, luminescence | inhibition, % at 20 µM | hit rate 0.36% among 360,000 | AID 602244; in the data active = inhibition above about 34%, passing the limit was not always enough;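 also: antagonist mode with CXCL16 agonist at 10 nM final; 0% = 10 nM CXCL16 with DMSO and 100% = unstimulated wells without agonist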
Target sequence (O00574 whole entry, looked up): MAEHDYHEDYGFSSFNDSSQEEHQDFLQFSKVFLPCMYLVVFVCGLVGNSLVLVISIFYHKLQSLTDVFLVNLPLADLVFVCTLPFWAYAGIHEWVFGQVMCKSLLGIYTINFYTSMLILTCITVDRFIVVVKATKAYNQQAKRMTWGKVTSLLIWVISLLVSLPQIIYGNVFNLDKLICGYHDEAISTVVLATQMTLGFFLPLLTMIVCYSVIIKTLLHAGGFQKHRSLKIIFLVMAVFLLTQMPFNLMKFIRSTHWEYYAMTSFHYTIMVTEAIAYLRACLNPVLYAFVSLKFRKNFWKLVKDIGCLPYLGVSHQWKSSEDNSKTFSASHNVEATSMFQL
APJ agonist – activates the human apelin receptor APJ; CHO-K1 APJ PathHunter beta-arrestin, luminescence; 0% DMSO wells, 100% apelin; activation, % at 20 µM; hit rate 0.11% among 330,000; AID 2520;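 active = activation more than six SD over the plate average, tested at 20 µM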;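 also: 0% = DMSO alone and 100% = apelin-13 at 10 nM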
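Incubation: overnight seeding, 90 min compound at 25 °C, 1 h detection; test system: PathHunter CHO-K1 APJ (AGTRL-1) beta-arrestin reporter cells; amount: 1000 cells/well; doses: one dose, 20 µM compound, 1% DMSO; measured by: beta-gal luminescence; measure: agonist-driven arrestin binding to APJ; benchmarks: negative DMSO alone, positive Apelin-13 at 10 nM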
EBI2 antag – EBI2 (human) antagonism. P32249. hit rate 0.81% among 360,000. inhibition, % at 5 µM. AID 651636. EBI2 beta-arrestin recruitment, luminescence, 7a,25-OHC stimulated; in the data active = inhibition above about 38%;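 also: enzyme fragment complementation signal reports receptor beta-arrestin coupling in cells; 0% = agonist plus DMSO wells and 100% = wells without agonist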
* marks the source's active call; other numbers are inactive results. A selection: hits, their analogues and other compounds. The true share with any hit is near 1.5%.

Screening COc1ccc(N2CSC3=C(C#N)C(c4cc(OC)c(OC)cc4OC)CC(=O)N3C2)c(OC)c1 (stereo unspecified) returned APJ antagonist -15.6, CCR6 antag -10.2, CXCR6 block -8.2, APJ agonist 24.8* and EBI2 antag -7.1.
`CC(C)Oc1ccc(C(CC(=O)O)NC(=O)C(Sc2ccccc2)c2ccccc2)cc1` (stereo unspecified) gave APJ antagonist 0.5, CCR6 antag 7.1, CXCR6 block -4.7, APJ agonist -0.2 and EBI2 antag 4.7.
For CC(C)=CC(=O)OCC(=O)Nc1cc(C)cc(C)c1 the results were APJ antagonist 5.1, CCR6 antag 11.1, CXCR6 block 1.6, APJ agonist -1.9 and EBI2 antag -9.2.
For c1ccc(Nc2nc(-c3ccccc3)ns2)cc1 the results were APJ antagonist -4.5, CCR6 antag 5.2, CXCR6 block -4.9, APJ agonist 1.1 and EBI2 antag 46.0*.
`C#CCOCCOCCOCCNc1nc(N2CCN(C(=O)CCCCCCCCCCNC(=O)[C@H]([C@@H](C)CC)n3cc(CCCCCN)nn3)CC2)nc(N2CCN(C(=O)CCCCCCCCCCNC(=O)[C@@H]([C@H](C)CC)n3cc(CCCCCN)nn3)CC2)n1` gave APJ antagonist 21.6 and APJ agonist 54.6*.
For COc1cc(/C=C2\CC/C(=C\c3cc(OC)c(O)c(OC)c3)C2=O)cc(OC)c1O the results were APJ antagonist -6.1, CCR6 antag 54.9*, CXCR6 block 42.2*, APJ agonist -2.6 and EBI2 antag 22.9.
C#CCOCCOCCOCCNc1nc(N2CCN(C(=O)CCCCCCCCCCNC(=O)[C@H]([C@@H](C)CC)n3cc(CCCCN=C(N)N)nn3)CC2)nc(N2CCN(C(=O)CCCCCCCCCCNC(=O)[C@H](CO)n3cc(CCCCCN)nn3)CC2)n1 was read as APJ antagonist 13.7, CCR6 antag -26.7, CXCR6 block 61.3*, APJ agonist 3.0 and EBI2 antag -1.0.
`CCSc1ncc(CO)c(N)n1` gave APJ antagonist -4.1, CCR6 antag 5.7, CXCR6 block -1.4, APJ agonist -3.0 and EBI2 antag -2.6.
`Cc1ccc2[nH]c3c(c2c1)CN(C(=O)CN1CCN(c2cccc(C)c2C)CC1)CC3` gave APJ antagonist 3.2, CCR6 antag -12.1, CXCR6 block -0.7, APJ agonist 0.6 and EBI2 antag 14.5.
COc1ccc(NC(=S)NC(NC(=O)c2ccccc2Cl)C(Cl)(Cl)Cl)c([N+](=O)[O-])c1 (stereo unspecified) was read as APJ antagonist 22.3, CCR6 antag 56.1*, CXCR6 block 33.7, APJ agonist 0.3 and EBI2 antag 10.3.
`COC(=O)c1cc(=O)n(Cc2ccco2)c(=Nc2ccc(F)c(Cl)c2)s1` gave APJ antagonist 25.7, CCR6 antag 10.9, CXCR6 block 7.9, APJ agonist 0.4 and EBI2 antag 54.8*.
`CS(=O)(=O)c1nc(-c2ccc(Br)cc2)cc(-c2ccccc2)c1C#N` gave APJ antagonist -30.0, CCR6 antag -17.7, CXCR6 block -5.5, APJ agonist 7.6 and EBI2 antag 81.1*.
`O=C(c1cc2c(s1)-c1ccccc1OC2)N1CCCC1` gave APJ antagonist 2.0, CCR6 antag -12.0, CXCR6 block -0.4, APJ agonist -3.4 and EBI2 antag 1.7.
For COc1cccc(/C=N/Nc2nc(Nc3ccc([N+](=O)[O-])cc3)nc(N3CCCC3)n2)c1O the results were APJ antagonist -9.1, CCR6 antag 68.6*, CXCR6 block 45.4*, APJ agonist 0.5 and EBI2 antag 13.2.
`O=C(COC(=O)COc1ccccc1)NC12CC3CC(CC(C3)C1)C2` gave APJ antagonist -0.2, CCR6 antag -3.8, CXCR6 block 1.8, APJ agonist -3.4 and EBI2 antag -18.1.
For N=C1S/C(=C\c2ccc(-c3cccc(Cl)c3)o2)C(=O)N1c1nccs1 the results were CCR6 antag 81.9*, CXCR6 block 54.4* and EBI2 antag 67.4*.
For Cc1[nH]c2ccccc2c1C1=CC(=O)C=CC1=O the results were CXCR6 block 70.1* and EBI2 antag -14.2.
`O=C(c1cccs1)c1no[n+]([O-])c1C(=O)c1cccs1` gave APJ antagonist -7.1, CCR6 antag 3.8, CXCR6 block -10.9, APJ agonist 30.0* and EBI2 antag 3.9.
Screening Fc1ccc(N2CCN(C(c3cccs3)c3nnnn3C3CCCC3)CC2)cc1 (stereo unspecified) returned APJ antagonist 6.0, CCR6 antag 17.5, CXCR6 block 4.0, APJ agonist -1.9 and EBI2 antag 3.3.
COc1cccc(CNC(=O)c2ccncc2)c1 was read as APJ antagonist 8.9, CCR6 antag -10.0, CXCR6 block -1.5, APJ agonist -2.6 and EBI2 antag 3.9.
`Cc1[nH]n(-c2ccccc2)c(=O)c1/C=N/N1C(=O)c2ccc3c4c(ccc(c24)C1=O)CC3` gave APJ antagonist -11.6, CXCR6 block 38.4*, APJ agonist 2.9 and EBI2 antag 2.4.
Screening COc1cc2c(=O)n(CCC(=O)NCC3CCCO3)c(=O)n(CC(=O)Nc3ccccc3C)c2cc1OC (stereo unspecified) returned APJ antagonist 15.7, CCR6 antag -9.1, CXCR6 block -10.4, APJ agonist -1.8 and EBI2 antag 3.9.
`Cc1ccc(CC(=O)Nc2nccs2)cc1C` gave APJ antagonist 4.2, CCR6 antag 17.6, CXCR6 block 4.2, APJ agonist -5.0 and EBI2 antag 7.7.
Screening CC(=O)c1ccc(N2CCN(C(=O)/C=C/c3cccs3)CC2)cc1 returned APJ antagonist -9.7, CCR6 antag 6.2, CXCR6 block -2.0, APJ agonist -3.8 and EBI2 antag 15.1.
For N[C@@H](Cc1ccc(O)cc1)c1nnc([C@H](CC(=O)O)NC(=O)C2CCNCC2)o1 the results were APJ antagonist -74.4, CCR6 antag -5.7, CXCR6 block -6.6, APJ agonist -1.7 and EBI2 antag -29.8.
For Cc1ccc(S(=O)(=O)N2[C@@H](CO)CO[C@H]2CC(=O)c2cccc3ccccc23)cc1 the results were EBI2 antag 3.2.
`CC(=O)Nc1ccc(Nc2ccc3nonc3c2[N+](=O)[O-])cc1` gave APJ antagonist -12.7, CCR6 antag -6.2, CXCR6 block -6.3, APJ agonist 1.3 and EBI2 antag -10.1.
For CC(=NNC(=S)Nc1ccccc1)c1ccccn1 the results were CXCR6 block -9.9 and EBI2 antag -4.3.
For CN(C)c1ccc(CNC(=O)C2(C)Cc3c(-c4cccc(C(F)(F)F)c4)ccnc3O2)cc1 (stereo unspecified) the results were CXCR6 block 0.4 and EBI2 antag 11.9.
Screening C[N+](C)(C)CCCC(=O)c1ccc2c(c1)OCO2 returned APJ antagonist -1.9, CCR6 antag -6.0, CXCR6 block -8.3, APJ agonist 2.7 and EBI2 antag -17.4.
